Reference: ChEMBL document CHEMBL4364267, “Hydrogen sulfide donating ent-kaurane and spirolactone-type 6,7-seco-ent-kaurane derivatives: Design, synthesis and antiproliferative properties” (Eur J Med Chem, 2019)
pIC50: −log10 of the molar value. Active and inactive are the calls of the source. No cut-off for these calls is given here.

How the values were obtained:
A549 = assay: Antiproliferative activity against human A549 cells assessed as reduction in cell viability after 72 hrs by MTT assay; assay type: functional, cell-based; conditions: A549, 72 h
Procedure, shortened: (§1)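 MTT assay over 72 h, compounds at 64, 16, 4, 1, 0.25, 0.0625 and 0.015625 μM. MTT solution (5 mg/mL) and DMSO added afterwards, 10 min at room temperature, absorbance read at 490 nm. IC50 calculated as the mean ± SD of three independent experiments.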

[1] = Induction of H2S generation in PBS containing Na2S and MB+ cocktail in presence of TCEP/L-cysteine measured at 15 to 20 mins after 20 mins compound incubation by methylene blue dye based UV-Vis spectrophotometric method; assay type: functional
Procedure, shortened: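 Na2S standards (5–150 μM) in sodium phosphate buffer reacted 20 min at room temperature with methylene blue cocktail (FeCl3/HCl, N,N-dimethyl-1,4-phenylenediamine/HCl, Zn(OAc)2) to build a 670 nm calibration curve. Compounds from 40 mM THF stock added to phosphate buffer with 1 mM TCEP or L-cysteine. Aliquots taken into the cocktail at set times, incubated 20 min, read at 670 nm. Mean of three experiments.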

PBMC = assay: Cytotoxicity against human PBMC assessed as reduction in cell viability after 72 hrs by MTT assay; assay type: cell-based; procedure, shortened: as §1
K562 = assay: Antiproliferative activity against human K562 cells assessed as reduction in cell viability after 72 hrs by MTT assay; assay type: functional, cell-based; conditions: K562, 72 h; procedure, shortened: as §1
SGC-7901 = assay: Antiproliferative activity against human SGC7901 cells assessed as reduction in cell viability after 72 hrs by MTT assay; assay type: functional, cell-based; conditions: SGC-7901, 72 h; procedure, shortened: as §1
Bel-7402 = assay: Antiproliferative activity against human Bel7402 cells assessed as reduction in cell viability after 72 hrs by MTT assay; assay type: functional, cell-based; conditions: Bel-7402, 72 h; procedure, shortened: as §1
L02 = assay: Cytotoxicity against human L02 cells assessed as reduction in cell viability after 72 hrs by MTT assay; assay type: cell-based; conditions: L02, 72 h; procedure, shortened: as §1

| Compound | pIC50 (A549) | Activity [1] | pIC50 (PBMC) | pIC50 (K562) | pIC50 (SGC-7901) | pIC50 (Bel-7402) | pIC50 (L02) |
| --- | --- | --- | --- | --- | --- | --- | --- |
| C=C1C(=O)[C@]23[C@H](OC(=O)CCCCC4CCSS4)[C@H]1CC[C@H]2[C@@]12CO[C@]3(O)[C@@H](O)[C@@H]1C(C)(C)CC[C@@H]2OC(C)=O (stereo partly drawn) | 5.06 | Active | 4.54 | 5.55 | 5.22 | 5.65 | 4.39 |
| O=C(O)CCCCC1CCSS1 (stereo not drawn) [LIPOIC ACID, ALPHA] | < 4.30 |  | < 4.30 | < 4.30 | < 4.30 | < 4.30 | < 4.30 |
| C=C1C(=O)[C@@]23C(=O)OC[C@]4(C(=O)CCC(C)(C)[C@H]4C=O)[C@@H]2CC[C@@H]1[C@H]3O | 5.27 |  | < 4.30 | 5.49 | 4.71 | 5.33 | 4.53 |
| C=C1C(=O)[C@]23[C@H](OC(=O)CCC(=O)Oc4ccc(-c5cc(=S)ss5)cc4)[C@H]1CC[C@H]2[C@@]12CO[C@]3(O)[C@@H](O)[C@@H]1C(C)(C)CC[C@@H]2OC(C)=O | 5.20 |  | 4.36 | 5.60 | 5.26 | 5.54 | 4.63 |
| C=C1C(=O)[C@]23[C@H](OC(=O)CCCC(=O)Oc4ccc(-c5cc(=S)ss5)cc4)[C@H]1CC[C@H]2[C@@]12CO[C@]3(O)[C@@H](O)[C@@H]1C(C)(C)CCC2=O | 5.36 |  | 4.76 | 5.42 | 5.18 | 5.52 | 4.68 |
| C=C1C(=O)[C@@]23C(=O)OC[C@]4([C@@H](OC(C)=O)CCC(C)(C)[C@H]4C=O)[C@@H]2CC[C@@H]1[C@H]3OC(=O)CCC(=O)Oc1ccc(-c2cc(=S)ss2)cc1 | 4.56 | Active | 4.59 | 4.82 | 4.75 | 5.01 | < 4.30 |
| C=C1C(=O)[C@@]23C(=O)OC[C@]4(C(=O)CCC(C)(C)[C@H]4C=O)[C@@H]2CC[C@@H]1[C@H]3OC(=O)c1ccccc1C(=O)Oc1ccc(-c2cc(=S)ss2)cc1 | 5.13 | Active | 4.50 | 5.37 | 5.23 | 5.49 | 4.58 |
| O=c1[nH]cc(F)c(=O)[nH]1 [FLUOROURACIL] |  |  | < 4.30 | 5.40 | 5.20 | 4.75 | < 4.30 |
| Oc1ccc(-c2cc(=S)ss2)cc1 | < 4.30 |  | < 4.30 | < 4.30 | < 4.30 | < 4.30 | < 4.30 |
| C=C1C(=O)[C@]23[C@H](OC(=O)CCC(=O)Oc4ccc(-c5cc(=S)ss5)cc4)[C@H]1CC[C@H]2[C@@]12CO[C@]3(O)[C@@H](O)[C@@H]1C(C)(C)CCC2=O | 5.01 |  | 4.53 | 5.44 | 4.90 | 5.45 | < 4.30 |
| C=C1C(=O)[C@@]23C(=O)OC[C@]4([C@@H](OC(C)=O)CCC(C)(C)[C@H]4C=O)[C@@H]2CC[C@@H]1[C@H]3OC(=O)CCCCC1CCSS1 (stereo partly drawn) | 4.70 | Active | < 4.30 | 5.17 | 5.00 | 5.34 | 4.44 |
| C=C1C(=O)[C@@]23C(=O)OC[C@]4(C(=O)CCC(C)(C)[C@H]4C=O)[C@@H]2CC[C@@H]1[C@H]3OC(=O)CCC(=O)Oc1ccc(-c2cc(=S)ss2)cc1 | 5.26 | Active | 4.78 | 5.74 | 5.37 | 5.86 | 4.74 |
| C=C1C(=O)[C@@]23C(=O)OC[C@]4([C@@H](OC(C)=O)CCC(C)(C)[C@H]4C=O)[C@@H]2CC[C@@H]1[C@H]3O | 4.56 |  | < 4.30 | 5.05 | 4.30 | < 4.30 | < 4.30 |
| C=C1C(=O)[C@]23[C@H](O)[C@H]1CC[C@H]2[C@@]12CO[C@]3(O)[C@@H](O)[C@@H]1C(C)(C)CCC2=O | 5.01 |  | < 4.30 | 5.40 | 4.78 | 5.41 | 4.63 |
| C=C1C(=O)[C@@]23C(=O)OC[C@]4([C@@H](OC(C)=O)CCC(C)(C)[C@H]4C=O)[C@@H]2CC[C@@H]1[C@H]3OC(=O)CCCC(=O)Oc1ccc(-c2cc(=S)ss2)cc1 | 4.83 | Active | 4.51 | 5.49 | 5.12 | 5.34 | < 4.30 |
| C=C1C(=O)[C@]23[C@H](OC(=O)CCCC(=O)Oc4ccc(-c5cc(=S)ss5)cc4)[C@H]1CC[C@H]2[C@@]12CO[C@]3(O)[C@@H](O)[C@@H]1C(C)(C)CC[C@@H]2OC(C)=O | 5.01 |  | < 4.30 | 5.69 | 5.27 | 5.71 | 4.83 |
| C=C1C(=O)[C@@]23C(=O)OC[C@]4(C(=O)CCC(C)(C)[C@H]4C=O)[C@@H]2CC[C@@H]1[C@H]3OC(=O)CCCCC1CCSS1 (stereo partly drawn) | 5.10 | Active | < 4.30 | 5.59 | 5.19 | 5.59 | 4.70 |
| C=C1C(=O)[C@]23[C@H](O)[C@H]1CC[C@H]2[C@@]12CO[C@]3(O)[C@@H](O)[C@@H]1C(C)(C)CC[C@@H]2O [ORIDONIN] | 4.75 |  | < 4.30 |  | 5.10 | 5.08 | 4.73 |
| C=C1C(=O)[C@]23[C@H](OC(=O)c4ccccc4C(=O)Oc4ccc(-c5cc(=S)ss5)cc4)[C@H]1CC[C@H]2[C@@]12CO[C@]3(O)[C@@H](O)[C@@H]1C(C)(C)CC[C@@H]2OC(C)=O | 4.78 | Active | 4.40 | 4.94 | 4.91 | 5.11 | < 4.30 |
| C=C1C(=O)[C@]23[C@H](OC(=O)c4ccccc4C(=O)Oc4ccc(-c5cc(=S)ss5)cc4)[C@H]1CC[C@H]2[C@@]12CO[C@]3(O)[C@@H](O)[C@@H]1C(C)(C)CCC2=O | 5.11 | Active | < 4.30 | 5.32 | 4.83 | 5.27 | 4.37 |
| C=C1C(=O)[C@]23[C@H](O)[C@H]1CC[C@H]2[C@@]12CO[C@@]3(O)[C@@H](O)[C@@H]1C(C)(C)CC[C@@H]2OC(C)=O | 4.87 |  | < 4.30 | 5.31 | 5.19 | 5.44 | 4.65 |
